Columns and labels:
[1] = tested on: B16-F0; assay: Intracellular melanogenesis-stimulating activity in mouse B16F0 cells at 200 uM after 72 hrs by spectrophotometry relative to control; type: functional
[2] = tested on: B16-F0; assay: Intracellular melanogenesis-stimulating activity in mouse B16F0 cells at 100 uM after 72 hrs by spectrophotometry relative to control; type: functional
[3] = tested on: B16-F0; assay: Intracellular melanogenesis-stimulating activity in mouse B16F0 cells at 10 uM after 72 hrs by spectrophotometry relative to control; type: functional
[4] = tested on: B16-F0; assay: Extracellular melanogenesis-stimulating activity in mouse B16F0 cells at 200 uM after 72 hrs by spectrophotometry relative to control; type: functional
Procedure, shortened: (§1)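 B16-F0 cells in DMEM with 10% FBS were seeded at 5.0 × 10⁴ cells/well and adhered for 24 h. They were treated for 72 h at 200–10 µM or 50–6.25 µM, depending on compound series. Absorbance of the collected culture medium at 510 nm gave extracellular melanin, expressed as % of DMSO-treated control. Experiments were done twice.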

[5] = tested on: B16-F0; assay: Extracellular melanogenesis-stimulating activity in mouse B16F0 cells at 100 uM after 72 hrs by spectrophotometry relative to control; type: functional; procedure, shortened: as §1
[6] = tested on: B16-F0; assay: Extracellular melanogenesis-stimulating activity in mouse B16F0 cells at 10 uM after 72 hrs by spectrophotometry relative to control; type: functional; procedure, shortened: as §1
[7] = Cytotoxicity against mouse B16F0 cells assessed as cell viability at 200 uM after 72 hrs by MTT assay; type: cell-based; details: read-out: Activity
Procedure, shortened: (§2)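 B16-F0 cells were seeded at 5.0 × 10⁴ cells/well and allowed to adhere for 24 h at 37 °C. They were exposed for 72 h to compound at 200–10 µM or 50–6.25 µM, depending on compound series. MTT (5 mg/mL stock in PBS) was added for 4 h at 37 °C in 5% CO₂, then dissolved in isopropanol/0.04 N HCl and read at 590 nm. Viability is % of DMSO control; experiments were done twice.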

[8] = Cytotoxicity against mouse B16F0 cells assessed as cell viability at 100 uM after 72 hrs by MTT assay; type: cell-based; details: read-out: Activity; procedure, shortened: as §2
[9] = Cytotoxicity against mouse B16F0 cells assessed as cell viability at 10 uM after 72 hrs by MTT assay; type: cell-based; details: read-out: Activity; procedure, shortened: as §2
[10] = tested on: B16-F0; assay: Intracellular melanogenesis-stimulating activity in mouse B16F0 cells after 72 hrs by spectrophotometry relative to control; type: functional, cell-based
Procedure, shortened: (§3)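 Cells were seeded at 5.0 × 10⁴ cells/well, adhered for 24 h, then treated with compound for 72 h. After a PBS wash, cells were lysed in 1 M NaOH at 100 °C for 30 min to solubilize melanin. Lysate absorbance at 405 nm served as the intracellular melanin index, expressed as % of DMSO control. Experiments were done twice.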

[11] = tested on: B16-F0; assay: Intracellular melanogenesis-stimulating activity in mouse B16F0 cells at 50 uM after 72 hrs by spectrophotometry relative to control; type: functional; procedure, shortened: as §3
[12] = tested on: B16-F0; assay: Intracellular melanogenesis-stimulating activity in mouse B16F0 cells at 25 uM after 72 hrs by spectrophotometry relative to control; type: functional; procedure, shortened: as §3
[13] = tested on: B16-F0; assay: Intracellular melanogenesis-stimulating activity in mouse B16F0 cells at 12.5 uM after 72 hrs by spectrophotometry relative to control; type: functional; procedure, shortened: as §3
[14] = tested on: B16-F0; assay: Extracellular melanogenesis-stimulating activity in mouse B16F0 cells at 50 uM after 72 hrs by spectrophotometry relative to control; type: functional; procedure, shortened: as §1
[15] = tested on: B16-F0; assay: Extracellular melanogenesis-stimulating activity in mouse B16F0 cells at 25 uM after 72 hrs by spectrophotometry relative to control; type: functional; procedure, shortened: as §1
[16] = tested on: B16-F0; assay: Extracellular melanogenesis-stimulating activity in mouse B16F0 cells at 12.5 uM after 72 hrs by spectrophotometry relative to control; type: functional; procedure, shortened: as §1
[17] = Cytotoxicity against mouse B16F0 cells assessed as cell viability at 50 uM after 72 hrs by MTT assay; type: cell-based; details: read-out: Activity; procedure, shortened: as §2
[18] = Cytotoxicity against mouse B16F0 cells assessed as cell viability at 25 uM after 72 hrs by MTT assay; type: cell-based; details: read-out: Activity; procedure, shortened: as §2
[19] = Cytotoxicity against mouse B16F0 cells assessed as cell viability at 12.5 uM after 72 hrs by MTT assay; type: cell-based; details: read-out: Activity; procedure, shortened: as §2
[20] = tested on: B16-F0; assay: Intracellular melanogenesis-stimulating activity in mouse B16F0 cells at 6.25 uM after 72 hrs by spectrophotometry relative to control; type: functional; procedure, shortened: as §3
[21] = tested on: B16-F0; assay: Extracellular melanogenesis-stimulating activity in mouse B16F0 cells at 6.25 uM after 72 hrs by spectrophotometry relative to control; type: functional; procedure, shortened: as §1
[22] = Cytotoxicity against mouse B16F0 cells assessed as cell viability at 6.25 uM after 72 hrs by MTT assay; type: cell-based; details: read-out: Activity; procedure, shortened: as §2

Row | SMILES | Activity [1] [%] | Activity [2] [%] | Activity [3] [%] | Activity [4] [%] | Activity [5] [%] | Activity [6] [%] | viability at 72 h, 200 µM [7] [%] | viability at 72 h, 100 µM [8] [%] | viability at 72 h, 10 µM [9] [%] | Activity [10] | Activity [12] [%] | Activity [13] [%] | Activity [15] [%] | Activity [16] [%] | viability at 72 h, 25 µM [18] [%] | viability at 72 h, 12.5 µM [19] [%] | Activity [20] [%] | Activity [21] [%] | viability at 72 h, 6.25 µM [22] [%] | also measured
1 | O=c1c(O[C@@H]2O[C@H](CO)[C@@H](O[C@@H]3O[C@H](CO)[C@@H](O)[C@H](O)[C@H]3O)[C@H](O)[C@H]2O)c(-c2ccc(O[C@@H]3O[C@H](CO)[C@@H](O)[C@H](O)[C@H]3O)c(O)c2)oc2cc(O)cc(O)c12 | 190.5 | 151.5 | 137 | 125.5 | 116 | 99.7 | 74.8 | 86.8 | 90 | Dose-dependent effect |  |  |  |  |  |  |  |  |  | 
2 | CC(=O)OC[C@H]1O[C@@H](Oc2c(-c3ccc(O)c(O)c3)oc3cc(O)cc(O)c3c2=O)[C@H](OC(C)=O)[C@@H](OC(C)=O)[C@@H]1OC(C)=O |  |  |  |  |  |  |  |  |  |  | 121.4 | 122.4 | 101.5 | 89.3 | 102 | 114 |  |  |  | Activity [11]: 148.4%; Activity [14]: 96.1%; viability at 72 h, 50 µM [17]: 104%
3 | CC(=O)Oc1c(-c2ccc(O)c(O)c2)oc2cc(O)cc(O)c2c1=O |  |  |  |  |  |  |  |  |  |  | 114.3 | 99 | 102.6 | 87.6 | 120 | 110 |  |  |  | Activity [11]: 104.6%; Activity [14]: 126.6%; viability at 72 h, 50 µM [17]: 110%
4 | COc1ccc(-c2oc3cc(O)cc(O)c3c(=O)c2O)cc1O [TAMARIXETIN] |  |  |  |  |  |  |  |  |  |  | 106.9 | 133.5 | 97.9 | 95.1 | 101 | 103 | 125.6 | 97.5 | 104 | 
5 | COc1cc(O)c2c(=O)c(O)c(-c3ccc(OC)c(O)c3)oc2c1 [OMBUINE] |  |  |  |  |  |  |  |  |  |  | 100.5 | 106.1 | 100.1 | 98 | 101 | 101 | 110.2 | 100.5 | 99.7 | 
6 | O=c1c(O[C@@H]2O[C@H](CO)[C@@H](O[C@@H]3O[C@H](CO)[C@@H](O)[C@H](O)[C@H]3O)[C@H](O)[C@H]2O)c(-c2ccc(O)c(O)c2)oc2cc(O)cc(O)c12 | 176 | 126.8 | 102.6 | 85.2 | 91 | 83.3 | 81.1 | 93.2 | 99.6 | Dose-dependent effect |  |  |  |  |  |  |  |  |  | 
7 | O=c1c(O[C@@H]2O[C@H](CO)[C@@H](O)[C@H](O)[C@H]2O)c(-c2ccc(O)c(O)c2)oc2cc(O)cc(O)c12 [ISOQUERCETIN] | 206.9 | 157.1 | 116.3 | 86.1 | 85.1 | 91 | 68.4 | 80.9 | 105 | Dose-dependent effect |  |  |  |  |  |  |  |  |  | 
8 | COc1cc(O)c2c(=O)c(OC)c(-c3ccc(O)c(O)c3)oc2c1 |  |  |  |  |  |  |  |  |  |  | 187.6 | 171.2 | 265.5 | 304.3 | 54.1 | 60.4 | 134 | 222.8 | 80.4 | 
9 | COc1cc(O)c2c(=O)c(O)c(-c3ccc(O)c(O)c3)oc2c1 [RHAMNETIN] |  |  |  |  |  |  |  |  |  |  | 75.8 | 87.6 | 114.3 | 105.2 | 91.6 | 99.4 | 102.4 | 105.5 | 92.7 | 
